In ChEMBL document CHEMBL4689842, “EUbOPEN Chemogenomics Library wave 1” (2021):

Key:
HEK-293T = assay: Multiplex assay against HEK293T; format: toxicity, cell-based; conditions: human;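 for Population Tubulin-Different-Phenotype (%): share of the cells with healthy nuclei that show this phenotype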
Summary of the method: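 Cells stained live at seeding with Hoechst33342, BioTracker Green Microtubule Cytoskeleton Dye, MitoTracker Red and Annexin V Alexa Fluor 680 were imaged on a CQ1 microscope at 37°C and 5% CO2 after compound addition. Their classification by CellPathfinder machine-learning gating ran from Hoechst high-intensity objects versus normal cells, to healthy, pyknosed or fragmented nuclei among normal cells, to mitotic or apoptotic among pyknosed cells. Tubulin, mitochondrial-mass and membrane-permeability phenotypes are per cents of healthy-nucleus cells.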

Fibroblast = assay: Incucyte cell viability with human fibroblast; format: toxicity, cell-based; conditions: 10 µM, compound concentration 10 uM; note: filed as whole numbers so only -1 and 0 and 1 occur
[1] = 12 h, 1 µM, compound concentration 1 uM, replicate 1
[2] = 12 h, 1 µM, compound concentration 1 uM, replicate 2
[3] = 12 h, 10 µM, compound concentration 10 uM, replicate 1
[4] = 12 h, 10 µM, compound concentration 10 uM, replicate 2
[5] = 24 h, 1 µM, compound concentration 1 uM, replicate 1
[6] = 24 h, 1 µM, compound concentration 1 uM, replicate 2
[7] = 24 h, 10 µM, compound concentration 10 uM, replicate 1
[8] = 24 h, 10 µM, compound concentration 10 uM, replicate 2

## Cl.Cn1c2c(c3ccc(Cl)c(Cl)c31)C(C#N)C1(CCNCC1)NC2=O (stereo unspecified)
HEK-293T; [1]
  Population Apoptotic (%): 17%
  Population Fragmented Nuclei (%): 13%
  Population Healthy Nuclei (%): 66%
  Population Hoechst High Intensity Objects (%): 10%
  Population Membrane Permeable-Phenotype (%): 8%
  Population Mitochondria Different-Phenotype (%): 6%
  Population Mitotic Cells (%): 82%
  Population Normal (%): 89%
  Population Pyknosed Nuclei (%): 19%
  Population Tubulin-Different-Phenotype (%): 10%
  Total Cell Count: 650
HEK-293T; [2]
  Population Apoptotic (%): 2%
  Population Fragmented Nuclei (%): 6%
  Population Healthy Nuclei (%): 87%
  Population Hoechst High Intensity Objects (%): 3%
  Population Membrane Permeable-Phenotype (%): 3%
  Population Mitochondria Different-Phenotype (%): 7%
  Population Mitotic Cells (%): 97%
  Population Normal (%): 96%
  Population Pyknosed Nuclei (%): 5%
  Total Cell Count: 1592
HEK-293T; [3]
  Population Apoptotic (%): 24%
  Population Fragmented Nuclei (%): 16%
  Population Healthy Nuclei (%): 30%
  Population Hoechst High Intensity Objects (%): 20%
  Population Membrane Permeable-Phenotype (%): 23%
  Population Mitochondria Different-Phenotype (%): 14%
  Population Mitotic Cells (%): 75%
  Population Normal (%): 79%
  Population Pyknosed Nuclei (%): 52%
  Population Tubulin-Different-Phenotype (%): 76%
  Total Cell Count: 698
HEK-293T; [4]
  Population Apoptotic (%): 17%
  Population Fragmented Nuclei (%): 3%
  Population Healthy Nuclei (%): 74%
  Population Hoechst High Intensity Objects (%): 4%
  Population Membrane Permeable-Phenotype (%): 24%
  Population Mitochondria Different-Phenotype (%): 25%
  Population Mitotic Cells (%): 82%
  Population Normal (%): 95%
  Population Pyknosed Nuclei (%): 22%
  Population Tubulin-Different-Phenotype (%): 95%
  Total Cell Count: 983
HEK-293T; [5]
  Population Apoptotic (%): 16%
  Population Fragmented Nuclei (%): 11%
  Population Healthy Nuclei (%): 77%
  Population Hoechst High Intensity Objects (%): 7%
  Population Membrane Permeable-Phenotype (%): 17%
  Population Mitochondria Different-Phenotype (%): 5%
  Population Mitotic Cells (%): 83%
  Population Normal (%): 92%
  Population Pyknosed Nuclei (%): 10%
  Population Tubulin-Different-Phenotype (%): 17%
  Total Cell Count: 747
HEK-293T; [6]
  Population Apoptotic (%): 5%
  Population Fragmented Nuclei (%): 24%
  Population Healthy Nuclei (%): 72%
  Population Hoechst High Intensity Objects (%): 3%
  Population Membrane Permeable-Phenotype (%): 7%
  Population Mitochondria Different-Phenotype (%): 1%
  Population Mitotic Cells (%): 94%
  Population Normal (%): 96%
  Population Pyknosed Nuclei (%): 2%
  Population Tubulin-Different-Phenotype (%): 11%
  Total Cell Count: 2758
HEK-293T; [7]
  Population Apoptotic (%): 25%
  Population Fragmented Nuclei (%): 19%
  Population Healthy Nuclei (%): 32%
  Population Hoechst High Intensity Objects (%): 19%
  Population Membrane Permeable-Phenotype (%): 16%
  Population Mitochondria Different-Phenotype (%): 22%
  Population Mitotic Cells (%): 74%
  Population Normal (%): 80%
  Population Pyknosed Nuclei (%): 47%
  Population Tubulin-Different-Phenotype (%): 86%
  Total Cell Count: 669
HEK-293T; [8]
  Population Apoptotic (%): 12%
  Population Fragmented Nuclei (%): 5%
  Population Healthy Nuclei (%): 81%
  Population Hoechst High Intensity Objects (%): 9%
  Population Membrane Permeable-Phenotype (%): 13%
  Population Mitochondria Different-Phenotype (%): 25%
  Population Mitotic Cells (%): 87%
  Population Normal (%): 91%
  Population Pyknosed Nuclei (%): 13%
  Population Tubulin-Different-Phenotype (%): 94%
  Total Cell Count: 1033
Fibroblast; 6 h, replicate number 1, timepoint 6 hours
  Growth Rate: 0
Fibroblast; 12 h, replicate number 1, timepoint 12 hours
  Growth Rate: 0
Fibroblast; 18 h, replicate number 1, timepoint 18 hours
  Growth Rate: 0
Fibroblast; 24 h, replicate number 1, timepoint 24 hours
  Growth Rate: 0
